Measured values from PMC5384874 (Medicinal chemistry (Shariqah (United Arab Emirates)), 2017).

Experiments:
Type in all cases: cell-based, human
A549 = assay: Cytotoxicity assay, CCK-8 method, A549; conditions: read-out: IC50, cytotoxicity against A549; A549, CCK-8, 24 h incubation
Outline: (§1)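 Cells grown in RPMI with 10% fetal bovine serum, penicillin (100 U/mL) and streptomycin (50 μg/mL), seeded in 96-well plates at […]. Test compound added at increasing concentrations; untreated cells as control. Incubated 24 h at 37 °C, 5% CO2, humidified. CCK-8 added, 2 h at 37 °C, read with europium detection protocol. IC50 versus DMSO-treated wells by logit method, at least three independent tests.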

MCF-7 = assay: Cytotoxicity assay, CCK-8 method, MCF-7; conditions: read-out: IC50, cytotoxicity against MCF-7; MCF-7, CCK-8, 24 h incubation
Outline: as §1

HeLa = assay: Cytotoxicity assay, CCK-8 method, HeLa; conditions: read-out: IC50, cytotoxicity against HeLa, CCK-8, 24 h incubation
Outline: as §1

In the case of phylactones F/G [5/6], the IC50 (A549) is reported as 7.8 µM, the IC50 (MCF-7) is reported as 5.2 µM and the IC50 (HeLa) is reported as 9.6 µM.
